Where two headings read alike, the source gives them in different places. Values belong to the molecule of their own block, whether it stands above or below them.
How the values were obtained:
[1] = tested on: AR + TNBC; conditions: cited from earlier work
[2] = tested on: mCRPC; conditions: compared to placebo, cited from earlier work
[3] = tested on: CYP3A4; conditions: 1μM substrate over 60 min; ref unpublished data on file; cited from earlier work
[4] = Previously reported noncompartmental clinical PK of seviteronel; type: in vivo, human; conditions: with BID dosing, predicted from half-lives of 6.4 to 9.2 h
[5] = Population PK model of seviteronel; type: in vivo, human; conditions: for predicted accumulation: from simulated half-life 17.5 h
Procedure, shortened: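 Dense and sparse plasma concentrations (sparse from cycle 1 day 14, then every other cycle; LC-MS/MS; BQL excluded) were pooled; fed and fasted first doses counted as separate patients. One-, two- and three-compartment models with first-order or saturable absorption/elimination were tested, with exponential between-subject variability. Covariates tested: sex, body weight, prandial status, dexamethasone. Selection used OFV (−2LL; ΔOFV > 3.84, α = 0.05). Evaluation used a VPC with 200 simulated replicates (5th/50th/95th percentiles) and a split-off trough validation dataset.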

[6] = men taking 600 mg QD; cited from earlier work
[7] = tested on: CYP17 lyase; conditions: cited from earlier work
[8] = tested on: CYP2C19; conditions: 1uM substrate over 60 min; ref unpublished data on file; cited from earlier work
[9] = cited from earlier work
[10] = Noncompartmental analysis of seviteronel plasma PK in patients; type: in vivo, human
[11] = tested on: CYP2C9; conditions: 1uM substrate over 60 min; ref unpublished data on file; cited from earlier work
[12] = apparent oral inter-compartmental clearance
[13] = apparent oral total systemic clearance
[14] = apparent oral volume of distribution of the central compartment
[15] = apparent oral volume of distribution of the peripheral compartment
[16] = transit rate between compartments of the transit absorption model

SMILES: CC(=O)O[C@H]1CC[C@@]2(C)C(=CC[C@@H]3[C@@H]2CC[C@]2(C)C(c4cccnc4)=CC[C@@H]32)C1 [abiraterone acetate]
- radiographic progression-free survival (rPFS) ([1]; in combination with prednisone, women with AR + (> 0% by IHC) TNBC): 11.2 weeks

SMILES: CNC(=O)c1ccc(N2C(=S)N(c3ccc(C#N)c(C(F)(F)F)c3)C(=O)C2(C)C)cc1F [enzalutamide]
- radiographic progression-free survival (rPFS) ([1]; single-arm, open-label study, women with AR + (≥ 10% by IHC) TNBC): 14.7 weeks
- improvement in overall survival (OS) ([2]; post-chemotherapy): 4.8 mo
- overall reduction in risk of death ([2]; post-chemotherapy): 37%
- improvement in overall survival (OS) ([2]; pre-chemotherapy): 2.4 mo
- overall reduction in risk of death ([2]; pre-chemotherapy): 29%

- predicted accumulation to steady-state [4]: 37–68%
- CL/F, bootstrap mean estimate ([5]; 200 replicates): 6.89 L/h
- Ka, bootstrap mean estimate ([5]; 200 replicates): 2.47 h⁻¹
- Ktr, bootstrap mean estimate ([5]; 200 replicates): 1.98 L/h
- Q/F, bootstrap mean estimate ([5]; 200 replicates): 6.99 L/h
- V/F, bootstrap mean estimate ([5]; 200 replicates): 99.97 L
- Vp/F, bootstrap mean estimate ([5]; 200 replicates): 352.6 L
- BSV on CL/F ([5]; after accounting for sex effect): 45%
- Q/F, base model estimate [5, 12]: 6.99 L/h
- Q/F, final model estimate [5, 12]: 6.99 L/h
- CL/F, base model estimate [5, 13]: 7.15 L/h
- CL/F, final model estimate [5, 13]: 6.69 L/h
- V/F, base model estimate [5, 14]: 69.9 L
- V/F, final model estimate [5, 14]: 99.97 L
- Vp/F, base model estimate [5, 15]: 369 L
- Vp/F, final model estimate [5, 15]: 343.4 L
- dCLdSex, final model estimate ([5]; covariate effect on CL/F by Sex): 0.5883
- dCLdSex, bootstrap mean estimate ([5]; covariate effect on CL/F by Sex, 200 replicates): 0.559
- Between subject variability (%CV; ω) on Ka ([5]; final model): 133%
- Between subject variability (%CV; ω) on Ktr ([5]; final model): 94.9%
- Between subject variability (%CV; ω) on Q/F ([5]; final model): 51.5%
- Between subject variability (%CV; ω) on V/F ([5]; final model): 51.4%
- Between subject variability (%CV; ω) on Vp/F ([5]; final model): 35.9%
- Ka, base model estimate ([5]; first-order absorption rate): 1.99 h⁻¹
- Ka, final model estimate ([5]; first-order absorption rate): 2.49 h⁻¹
- BSV on CL/F ([5]; overall, before covariates): 59.6%
- Ktr, base model estimate [5, 16]: 1.99 L/h
- Ktr, final model estimate [5, 16]: 1.99 L/h
- predicted accumulation ([5]; with BID dosing): 164%
- predicted accumulation ([5]; with QD dosing): 63%
- food effect on PK ([10]; Study 001, fasted vs fed): no statistically-significant food effect
- half-life longer with 48 h sampling than calculated with 0–24 h sampling ([10]; Study 002): ~ 60%
- steady-state AUCTAU higher than first-dose AUCINF ([10]; Study 002, QD dosing): ~ 60%
- accumulation at steady-state ([10]; observed plasma concentrations, Fig. 1): ~ 60%
SMILES: CC(C)[C@](O)(c1ccc2cc(OC(F)F)c(OC(F)F)cc2c1)c1c[nH]nn1 [seviteronel]
- loss of substrate [3]: 57%
- BSV of V/F ([5]; before sex and body weight were included on CL/F): 62.9%
- dCLdWt, final model estimate ([5]; covariate effect on CL/F by body weight): 0.2514
- dCLdWt, bootstrap mean estimate ([5]; covariate effect on CL/F by body weight, 200 replicates): 0.3595
- Between subject variability (%CV; ω) on CL/F ([5]; final model, sex and body weight on CL/F): 37.4%
- CMAX [6]: 4403 ± 1817 ng/mL
- selectivity for inhibition of CYP17 lyase versus hydroxylase [7]: tenfold
- loss of substrate [8]: 100%
- DLTs ([9]; 450 mg QD): no reported DLTs
- time for drug-related adverse events to resolve to baseline ([9]; CRPC men treated with seviteronel): 2–3 weeks
- Grade 1 events, 600 mg QD relative to 450 mg QD ([9]; women): five times more
- steady-state trough levels with vs without dexamethasone ([10]; dexamethasone 0.5 mg daily co-administration): no statistically significant differences were observed
- loss of substrate [11]: 100%

— article PMC8132106 (Cancer chemotherapy and pharmacology, 2019)
